Laboratory results taken from ChEMBL document CHEMBL1142435, “Two-step synthesis of achiral dispiro-1,2,4,5-tetraoxanes with outstanding antimalarial activity, low toxicity, and high-stability profiles” (J Med Chem, 2008).

What was measured:
[1] = system: Plasmodium falciparum; experiment: Antimalarial activity against Plasmodium falciparum 3D7; format: functional, organism-based
[2] = system: Plasmodium berghei; experiment: Antimalarial activity against Plasmodium berghei ANKA infected mice (Mus musculus) by peroral dose; format: functional; details: po
[3] = Chemical stability assessed as endoperoxide recovery after 4 hrs by iron degradation study; format: physicochemical; details: read-out: Stability
Outline: (§1)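 Endoperoxide (1.0 equiv FeBr₂) was held in THF for 4, 8, 24 or 48 h. The residue was purified by flash column chromatography, and the percent recovery of starting endoperoxide was calculated.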

[4] = Chemical stability assessed as endoperoxide recovery after 8 hrs by iron degradation study; format: physicochemical; details: read-out: Stability; outline: as §1
[5] = Chemical stability assessed as endoperoxide recovery after 24 hrs by iron degradation study; format: physicochemical; details: read-out: Stability; outline: as §1
[6] = Chemical stability assessed as endoperoxide recovery after 48 hrs by iron degradation study; format: physicochemical; details: read-out: Stability; outline: as §1
[7] = Cytotoxicity against rat L6 cells by resazurin reduction assay; format: cell-based; details: read-out: TC50 (the source's name)
Outline: (§2)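 Cytotoxicity was read by resazurin reduction. A single full dose-response curve was built from 10 independent drug concentrations to give TOX₅₀.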

[8] = Cytotoxicity against human MRC5 cells by resazurin reduction assay; format: cell-based; details: read-out: TC50 (the source's name); outline: as §2
[9] = Cytotoxicity against african green monkey Vero cells by resazurin reduction assay; format: cell-based; details: chlorocebus sabaeus, read-out: TC50 (the source's name); outline: as §2
[10] = Cytotoxicity against rat H9c(2-1) cells by resazurin reduction assay; format: cell-based; details: read-out: TC50 (the source's name); outline: as §2
[11] = Therapeutic index, ratio of TOX50 for human […] cells to IC50 Plasmodium falciparum 3D7; format: cell-based
Outline: (§3)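 TOX₅₀ came from resazurin reduction, with single full dose-response curves over 10 independent concentrations. The index is TOX₅₀ divided by the IC₅₀ against the P. falciparum 3D7 isolate.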

[12] = Therapeutic index, ratio of TOX50 for rat L6 cells to IC50 Plasmodium falciparum 3D7; format: cell-based; outline: as §3
[13] = Therapeutic index, ratio of TOX50 for human MRC5 cells to IC50 Plasmodium falciparum 3D7; format: cell-based; outline: as §3
[14] = Therapeutic index, ratio of TOX50 for african green monkey (Cercopithecus aethiops) Vero cells to IC50 Plasmodium falciparum 3D7; format: cell-based; outline: as §3
[15] = Therapeutic index, ratio of TOX50 for rat H9c(2-1) cells to IC50 Plasmodium falciparum 3D7; outline: as §3
[16] = system: Salmonella typhimurium; experiment: Genotoxicity against Salmonella Typhimurium TA 1535/pSK1002 assessed as induction of umu operon expression; format: toxicity, organism-based; details: salmonella enterica subsp. enterica serovar typhimurium
[17] = system: Salmonella typhimurium; experiment: Genotoxicity against Salmonella Typhimurium TA 1535/pSK1002 assessed as induction of umu operon expression in presence of rat liver S9 fraction; format: toxicity, organism-based; details: salmonella enterica subsp. enterica serovar typhimurium
Outline: (§4)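 SOS/umu assay with rat liver S9-mix for metabolic activation. Tester strains carry plasmid pSK1002 with a umuC-lacZ fusion, and induced β-galactosidase activity is the read-out. Positive controls checked strain response. The highest concentration tested was 50 µM.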

[18] = system: Salmonella typhimurium; experiment: Genotoxicity against Salmonella Typhimurium NM2009 assessed as induction of umu operon expression; format: toxicity, organism-based; details: salmonella enterica subsp. enterica serovar typhimurium
[19] = system: Salmonella typhimurium; experiment: Genotoxicity against Salmonella Typhimurium NM2009 assessed as induction of umu operon expression in presence of rat liver S9 fraction; format: toxicity, organism-based; details: salmonella enterica subsp. enterica serovar typhimurium; outline: as §4
[20] = Chemical stability in dichloromethane assessed as tetraoxane recovery after 7 days; format: physicochemical; details: read-out: Stability
[21] = Chemical stability in dichloromethane in presence of formic acid assessed as tetraoxane recovery after 7 days; format: physicochemical; details: dichloromethane with formic acid; read-out: Stability
[22] = Chemical stability in water assessed as tetraoxane recovery after 7 days; format: physicochemical; details: read-out: Stability
[23] = Chemical stability in phosphate buffer assessed as tetraoxane recovery at pH 7.4 after 16 hrs; format: physicochemical; details: read-out: Stability
[24] = system: Plasmodium falciparum; experiment: Antimalarial activity against Plasmodium falciparum DD2; format: functional, organism-based
[25] = system: Plasmodium falciparum; experiment: Antimalarial activity against Plasmodium falciparum K1; format: functional, organism-based
[26] = system: Plasmodium falciparum; experiment: Antimalarial activity against Plasmodium falciparum GC03; format: functional, organism-based
[27] = system: Plasmodium falciparum; experiment: Antimalarial activity against Plasmodium falciparum V1/S; format: functional, organism-based; details: V1S
[28] = system: Plasmodium falciparum; experiment: Antimalarial activity against Plasmodium falciparum HB3; format: functional, organism-based
[29] = system: Plasmodium falciparum; experiment: Antimalarial activity against Plasmodium falciparum PH3; format: functional, organism-based
[30] = system: Plasmodium falciparum; experiment: Antimalarial activity against Plasmodium falciparum TM4; format: functional, organism-based
[31] = Cytotoxicity against human […] cells by resazurin reduction assay; format: cell-based; details: read-out: TC50 (the source's name); outline: as §2
[32] = system: Plasmodium falciparum; experiment: Antimalarial activity against Plasmodium falciparum

## C[C@@H]1CC[C@H]2[C@@H](C)C(=O)O[C@@H]3O[C@@]4(C)CC[C@@H]1[C@]32OO4 [ARTEMISININ]
[1]
  IC50: 9.2 nM
[2]
  ED50: 8.42 mg/kg

## CCS(=O)(=O)N1C2CCC1CC1(C2)OOC2(OO1)C1CC3CC(C1)CC2C3 (stereo not given)
[1]
  IC50: 60.6 nM

## O=S(=O)(c1ccccc1)N1CCC2(CC1)COC1(OO2)C2CC3CC(C2)CC1C3 (stereo not given)
[3]
  remaining at 4 h: 96.8%
[4]
  remaining at 8 h: 84.9%
[5]
  remaining at 24 h: 56.7%
[6]
  remaining at 48 h: 43.2%

## CCS(=O)(=O)N1CCC2(CC1)OOC1(OO2)C2CC3CC(C2)CC1C3
[7]
  CC50: 31000 nM
[8]
  CC50: > 50000 nM
[9]
  CC50: > 50000 nM
[10]
  CC50: > 50000 nM
[11]
  TI: > 9090
[12]
  TI: 5640
[13]
  TI: > 9090
[14]
  TI: > 9090
[15]
  TI: > 9090
[16]
  Activity: 1.03
[17]
  Activity: 0.98
[18]
  Activity: 1.07
[19]
  Activity: 0.95
[20]
  remaining at 168 h: 96.2%
[21]
  remaining at 168 h: 92.3%
[22]
  remaining at 168 h: 97.8%
[23]
  remaining at 16 h: 93.2%
[1]
  IC50: 5.55 nM
[24]
  IC50: 3 nM
[25]
  IC50: 3 nM
[26]
  IC50: 3 nM
[27]
  IC50: 2.7 nM
[28]
  IC50: 3.8 nM
[29]
  IC50: 1.9 nM
[30]
  IC50: 2.4 nM
[31]
  CC50: > 50000 nM

## O=S(=O)(c1ccccc1)N1CCC2(CC1)OCC1(OO2)C2CC3CC(C2)CC1C3 (stereo not given)
[1]
  IC50: > 1000 nM

## O=S(=O)(c1ccccc1)N1CCC2(CC1)OOC1(OO2)C2CC3CC(C2)CC1C3
[3]
  remaining at 4 h: 88.7%
[4]
  remaining at 8 h: 80.5%
[5]
  remaining at 24 h: 72%
[6]
  remaining at 48 h: 69%
[1]
  IC50: 5.46 nM

## CS(=O)(=O)N1CCC2(CC1)OOC1(CCCCCCCCCCC1)OO2
[1]
  IC50: 27.8 nM

## CCN(CC)Cc1cc(Nc2ccnc3cc(Cl)ccc23)ccc1O
[24]
  IC50: 6.1 nM
[25]
  IC50: 10.2 nM
[26]
  IC50: 4.5 nM
[27]
  IC50: 7.7 nM
[28]
  IC50: 5.9 nM
[29]
  IC50: 4.7 nM
[30]
  IC50: 6.4 nM

## O=S(=O)(c1ccccc1)N1CCC2(CC1)OOC1(CCCCCCCCCCC1)OO2
[1]
  IC50: 131 nM

## O=C(CC1CCC2(CC1)OOC1(OO2)C2CC3CC(C2)CC1C3)N1CCOCC1 (stereo not given)
[16]
  Activity: 1.04
[17]
  Activity: 0.98
[18]
  Activity: 1.22
[19]
  Activity: 1.02
[32]
  IC50: 5.2 nM

## O=S(=O)(c1ccc(Cl)cc1)N1CCC2(CC1)OOC1(OO2)C2CC3CC(C2)CC1C3
[1]
  IC50: 22.7 nM

## CC(C)S(=O)(=O)N1CCC2(CC1)OOC1(OO2)C2CC3CC(C2)CC1C3
[1]
  IC50: 5.87 nM
